From PubChem
TCR CD3 inh – inhibitors of human TCR-CD3 interaction; inhibition, % at 9.4 µM; 360,000 tested, 0.37% active; TAMRA-labeled TCR probe fluorescence, biochemical; AID 651800; in the data active means inhibition above about 19%;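 further: recombinant mutant TCR 2C K166C tagged with TAMRA read by polarization; 0% = receptor in buffer alone and 100% = receptor with positive control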
HTRA1 inh – blocks human HTRA1 serine peptidase. 340,000 tested, 0.5% active. recombinant HTRA1, FP-rhodamine activity-based probe, fluorescence polarization. inhibition, % at 5.96 µM. Q92743; in the data active means inhibition above about 36%;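 further: 0% = enzyme with DMSO and 100% = wells lacking enzyme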
mABHD4 FP – ABHD4 (mouse) inhibition, primary FP screen | 370,000 tested, 0.54% active | Q8VD66 | purified mABHD4, FP-Rh probe fluorescence polarization | inhibition, % at 8.92 µM | AID 720543;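 active means inhibition exceeding the mean over every tested compound plus 3 SD, cut at about 30% in these data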;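 further: 0% = plate median of compound wells and 100% = S159A mutant with DMSO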
Target sequence (Q8VD66 whole entry, looked up): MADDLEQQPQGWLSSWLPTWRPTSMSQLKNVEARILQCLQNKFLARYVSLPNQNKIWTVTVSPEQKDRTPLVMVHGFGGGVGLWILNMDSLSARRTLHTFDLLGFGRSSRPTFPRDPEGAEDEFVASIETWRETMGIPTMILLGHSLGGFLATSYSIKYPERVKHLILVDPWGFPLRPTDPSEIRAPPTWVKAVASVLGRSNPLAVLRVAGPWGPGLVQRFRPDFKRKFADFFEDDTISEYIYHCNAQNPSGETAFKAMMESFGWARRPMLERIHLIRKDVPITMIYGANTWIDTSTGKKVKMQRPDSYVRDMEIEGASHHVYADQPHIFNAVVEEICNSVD
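assay system = mABHD4 protein | compound dosing = single nominal dose of 8.92 µM, 0.89% DMSO final | read-out basis = percent inhibition of probe binding, normalized to plate controls | schedule = Enzyme–compound pre-incubation 45 min, then probe 60 min, both 25 °C | detection = fluorescence polarization, excitation 525 nm, emission 598 nm, BODIPY TMR filters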
SIAE primary – human SIAE inhibition, primary screen; Q9HAT2; SIAE FP-Rh probe binding, fluorescence polarization; inhibition, % at 9.66 µM; 370,000 tested, 0.69% active; AID 1053197;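 active means inhibition above a cutoff: mean of compounds within the control limits plus 3 SD of those, cut at about 17% in these data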;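 further: 0% = plate median of compound wells and 100% = probe without SIAE protein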
ARNT-TACC3 inh – disrupts binding between human ARNT and TACC3; AlphaScreen His-ARNT PAS-B/GST-TACC3 binding, luminescence; TACC3 fragment carries E629A point mutation; Q9Y6A5; 390,000 tested, 0.66% active; inhibition, % at 9.99 µM;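 active means mean inhibition of replicates at least 50% and at least half of replicates each reaching 50%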;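 further: 0% = complete ARNT plus TACC3 wells and 100% = ARNT alone without TACC3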
SIAE inh conf – confirmation of human SIAE inhibitors; shares compounds with SIAE primary; SIAE FP-Rh activity-based probe, fluorescence polarization; inhibition, % at 9.66 µM; 2,300 tested, 13% active; AID 1117263;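 active means mean inhibition of the replicates above the hit cutoff set in the primary screen, cut at about 17% in these data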;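 further: 0% = SIAE with DMSO and probe and 100% = probe without SIAE; inhibitors lower polarization as more probe stays unbound to SIAE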
* marks the source's active call; other numbers are inactive results; nt = not tested or not shown. The list is not random: actives were taken first. Their share in the collection is about 1.8%.

SMILES	TCR CD3 inh	HTRA1 inh	mABHD4 FP	SIAE primary	ARNT-TACC3 inh	SIAE inh conf
Cc1ccc(Nc2nc(N/N=C/c3c[nH]c4ccccc34)nc(N3CCOCC3)n2)cc1	-5	25	11	28*	9	9
CCC(CCC(=O)Nc1cccc([N+](=O)[O-])c1)C(=O)O (configuration not stated)	5	-3	2	23*	-8	4
CC(=O)Nc1ccc(C(=O)CN2C(=O)NC3(CCOc4ccccc43)C2=O)c(F)c1 (configuration not stated)	4	-11	4	19*	nt	-5
C[C@H]1CCCCO[C@H](CN(C)S(=O)(=O)c2ccc(Cl)cc2)[C@@H](C)CN([C@@H](C)CO)C(=O)c2cc(NC(=O)Nc3cccc4ccccc34)ccc2O1	nt	nt	nt	nt	-6	nt
C[C@H](CO)N1C[C@H](C)[C@H](CN(C)CC2CCCCC2)Oc2cc(C3=CCCC3)ccc2S1(=O)=O	nt	nt	nt	nt	19	nt
C[C@@H]1CN([C@@H](C)CO)C(=O)c2cc(-c3ccncc3)cnc2O[C@H]1CN(C)S(=O)(=O)c1ccc(F)cc1	nt	nt	nt	nt	-5	nt
COCC#Cc1ccc2c(c1)O[C@@H](CN(C)S(=O)(=O)c1cccc(F)c1)[C@H](C)CN([C@@H](C)CO)S2(=O)=O	nt	nt	nt	nt	4	nt
CC1=NN(c2ccc(S(=O)(=O)O)cc2C)C(=O)C1	-2	2	2	20*	21	1
CC(=O)Nc1cc(-c2ccc(N3CCN(C)CC3)cc2)cn2c(-c3ccc(F)c(Cl)c3)cnc12	0	nt	28	18*	nt	15
CNc1nc(OC)nc(N2CCOCC2)n1	3	-2	6	3	nt	nt
CCc1nnc(NC(=O)CCn2cnc3ccccc3c2=O)s1	2	nt	-7	22*	2	1
CN1CCN(C(=O)[C@H]2[C@H](CO)[C@H]3Cn4c(cccc4=O)[C@@H]2N3Cc2ccncc2)CC1	nt	nt	nt	nt	-3	nt
C[C@@H]1CCCCO[C@H](CN(C)C(=O)C2CCCCC2)[C@@H](C)CN([C@H](C)CO)C(=O)c2cc(NC(=O)Nc3ccc(F)cc3)ccc2O1	nt	nt	nt	nt	-6	nt
O=C(NCc1ccccc1)[C@H]1CCCN1C(=O)[C@H]1CCCN1C(=O)c1ccc(F)c(F)c1	7	nt	-1	18*	nt	-1
CCC(=O)Nc1ccc2c(c1)C(=O)N(C)[C@@H]1CC[C@@H](CC(=O)NCCc3ccccc3)O[C@@H]1CO2	nt	nt	nt	nt	2	nt
Cc1cc(C)nc(SCCS(=O)(=O)Cc2ccccc2)n1	8	-2	3	0	1	nt
COc1ccc(CCNc2ncnc3c2[nH]c2cc(OC)c(OC)cc23)cc1OC	-9	9	13	19*	-4	26*
CCc1ccc(NC(=O)C(C)Sc2nnc(CN3CCCC3)o2)cc1 (configuration not stated)	-1	4	0	19*	nt	2
CO[C@H]1CN(C)C(=O)c2cc(NC(=O)C3CC3)ccc2OC[C@@H](C)N(Cc2cccc(F)c2)C[C@@H]1C	nt	nt	nt	nt	-10	nt
CO[C@@H]1CN(C)C(=O)c2cc(NC(=O)c3cc(C)on3)ccc2OC[C@H](C)N(CC2CC2)C[C@H]1C	nt	nt	nt	nt	-3	nt
Cc1noc(C)c1NC(=O)Nc1ccc2c(c1)CC(=O)N([C@@H](C)CO)C[C@@H](C)[C@H](CN(C)C(=O)Nc1ccccc1)O2	nt	nt	nt	nt	-8	nt
C/C(=N\O)c1cc(Cl)cc(Cl)c1O	-4	1	7	25*	-5	30*
C[C@H](CO)N1C[C@H](C)[C@@H](CN(C)Cc2ccc3c(c2)OCO3)Oc2ccc(NC(=O)Cc3cn(C)c4ccccc34)cc2C1=O	nt	nt	nt	nt	5	nt
COc1cccc(N2CCN(c3ncnc4c3[nH]c3ccc(F)cc34)CC2C)c1 (configuration not stated)	1	-18	0	19*	-9	-4
N#CCCN(C(=O)COC(=O)CNS(=O)(=O)c1ccc2ccccc2c1)c1ccccc1	-5	0	2	23*	0	4
COc1ccc(CNS(=O)(=O)c2cc(CN3C(=O)c4cccnc4C3=O)ccc2OC)cc1	4	2	6	0	18	nt
Cc1ccccc1N1CCN(S(=O)(=O)N(C)C)CC1	1	1	2	21*	-6	3
O=C(OCC(=O)N1CCN(C(=O)c2ccco2)CC1)c1ccccc1NCCO	-8	7	4	24*	2	1
CCCC#Cc1ccc2c(c1)O[C@@H](CN(C)C(=O)NC(C)C)[C@H](C)CN([C@H](C)CO)S2(=O)=O	nt	nt	nt	nt	-6	nt
c1ccc(-c2nc(N3CCOCC3)c3ccccc3n2)nc1	-14	7	-2	-1	nt	nt
